Measured values pooled from the literature.
Protocols differ between the studies behind these lines.
Target: Serine/threonine-protein kinase PLK2 (PLK2, Homo sapiens, UniProt Q9NYY3)

CC(C)(C)c1nc2c(s1)c1nc(N)ncc1c1ccc(NS(=O)(=O)c3c(F)cccc3F)c(F)c12
remaining activity (enzyme activity; inhibitor; radiometric; 1 µM): 91%

N[C@@H]1CCN(c2nccc(-c3cnn4ncccc34)n2)C1
remaining binding (binding; 1 µM): 100%

CNC(=O)Nc1ccc2c(c1)[C@@]1(CC2)OC(=O)N(CC(=O)N(Cc2ccc(F)cc2)[C@@H](C)C(F)(F)F)C1=O
remaining binding (cell-free assay; competition with immobilised ligand; 1 µM): 92%

O=C(Nc1cnn(-c2csc(C(=O)NC3COC3)c2)c1)Nc1c(F)cccc1Cl
remaining activity (enzyme activity; inhibitor; 5 µM): 100%

COc1cc2ncnc(Nc3ccc(Oc4ccccc4)cc3C)c2cc1OC
inhibition (enzyme activity; inhibitor; 1 µM): 5%

CCOc1cc(-c2nncn2C)ccc1Nc1ncc2cc(C)nc(NCC(C)(C)C)c2n1
inhibition (enzyme activity; inhibitor; FRET; 1 µM): < 15%

C[C@H](c1ccnc(Nc2nc3ccc(-c4cc(N(C)C)ncn4)cc3[nH]2)c1)N1CCN(C(=O)CC(F)(F)F)CC1
remaining binding (cell-free assay; competition with immobilised ligand; 0.1 µM): 100%

CCCS(=O)(=O)Nc1ccc(F)c(C(=O)c2c[nH]c3ncc(-c4ccc(Cl)cc4)cc23)c1F
inhibition (enzyme activity; inhibitor; 1 µM): < 10%

Cc1cc(NC(=O)c2cccc3cc(-c4cccc5[nH]nc(N)c45)ccc23)ccc1F
activity vs control (enzyme activity; inhibitor; 0.1 µM): 91%

Cc1ccc(Nc2nccc(N(C)c3ccc4c(C)n(C)nc4c3)n2)cc1S(N)(=O)=O
inhibition (enzyme activity; inhibitor; 0.3 µM): -15%

O=C(O)c1cc(-c2ccc(C3CCNCC3)cc2)c2ccc(-c3ccc(C(F)(F)F)cc3)cc2c1
remaining binding (cell-free assay; competition with immobilised ligand; 1 µM): 100%

CNC(=O)c1cc(Oc2ccc(NC(=O)Nc3ccc(Cl)c(C(F)(F)F)c3)cc2)ccn1
inhibition (enzyme activity; inhibitor; 10 µM): 15%

CO[C@@H](C)c1c(Nc2ccc([C@@H](N(C)C(=O)C3CCS(=O)(=O)CC3)C(F)(F)F)cc2)cnc2cc(Cl)nn12
remaining binding (cell-free assay; competition with immobilised ligand; 1 µM): 100%

COc1cc(Nc2c(C#N)cnc3cc(OCCCN4CCN(C)CC4)c(OC)cc23)c(Cl)cc1Cl
remaining signal (cell-free assay; 0.5 µM): 100%

O=C(O)[C@H]1[C@H](Cn2nnc3ccccc3c2=O)CC[C@@H]1C(=O)c1ccc(OCCC2CCOCC2)cc1
remaining binding (cell-free assay; competition with immobilised ligand; 1 µM): 100%

COc1cc2c(Nc3ccc(Br)cc3F)ncnc2cc1OCC1CCN(C)CC1
remaining signal (cell-free assay; 0.5 µM): 103%
